Measurements from ChEMBL document CHEMBL2439985, “Multifunctional cyclic D,L-α-peptide architectures stimulate non-insulin dependent glucose uptake in skeletal muscle cells and protect them against oxidative stress” (J Med Chem, 2013).
pEC50: −log10 of the molar value. Calls of active or inactive are those of the source. The calls are words filed in the database; no cut-off is given here.

Legend:
[1] = Potency index, ratio of Histidine EC50 to compound EC50 for inhibition of H2O2-induced ROS production; format: functional
[2] = Antioxidant activity assessed as inhibition of H2O2-induced ROS production by DCFH assay; format: functional
How it was run: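 DCFH oxidation assay: H2O2 (0.5 mM) was incubated with DCFH with or without the test agent, and the DCF formed was read fluorometrically. Free His and Trolox served as controls.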

[3] = Antioxidant activity assessed as inhibition of H2O2-induced hydroxyl radical formation by EPR spectroscopic analysis in presence of Fe2+; format: functional
How it was run: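 Hydroxyl radicals came from a Fenton reaction: H2O2 (10 mM), FeSO4·7H2O (10 mM) and DMPO spin trap (40 mM), with peptide at 1−1000 μM. Samples were diluted in 15 mM phosphate buffer, pH 7.4, and read immediately by EPR. The spin-adduct signal was integrated.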

[4] = Drug degradation in H2O2 solution at 2.7 mM after 1 month by HPLC/MS/NMR analysis in presence of Fe2+; format: physicochemical; details: H2O2 solution with Fe2+; read-out: Drug degradation
[5] = Induction of self-assembly of the compound in phosphate buffer at 100 uM after 2 days by uranyl acetate staining-based TEM analysis; format: physicochemical; details: 48 h
How it was run: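 Peptide (100 μM) was aged 2 days in phosphate buffer and negatively stained 30 s with 2% uranyl acetate. Nanotube formation was examined by TEM at 120 kV.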

[6] = system: L6; experiment: Effect on human myc epitope-tagged total GLUT4 level overexpressed in rat L6 cells at 25 uM after 8 hrs by Western blotting analysis; format: functional, cell-based
How it was run: (§1)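 Whole-cell lysates of GLUT1myc- or GLUT4myc-overexpressing L6 myotubes were made after the same treatments as in the surface assay. Western blots were run for total transporter content.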

[7] = system: L6; experiment: Antihyperglycemic activity in rat L6 cells assessed as increase in [3H]dGlc uptake at 25 uM after 6 to 12 hrs by liquid scintillation counting analysis; format: functional, cell-based
[8] = system: L6; experiment: Potency index, ratio of compound activity to ALA activity for increase in [3H]dGlc uptake in rat L6 cells; format: functional
How it was run: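 L6 myotubes (differentiated in αMEM, 2% FCS) preincubated 24 h in 23.5 mM D-glucose, then 4 h serum-free with 0.5% BSA. Peptide at increasing concentrations for 12 h, or ALA 2 mM for 30 min; vehicle 0.1% DMSO. Uptake: 0.1 mM dGlc plus [3H]dGlc 1.3 μCi/mL in PBS pH 7.4, 5 min RT; SDS lysis, scintillation counting, % of vehicle basal. Ratio compares concentrations giving similar uptake.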

[9] = system: L6; experiment: Antioxidant activity in rat L6 cells assessed as trolox equivalents of ABTS free radical scavenging activity at 25 uM after 12 hrs by ELISA reader analysis in presence of 23.5 mM D-glucose; format: functional, cell-based
How it was run: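 L6 myotubes in αMEM with 2% FCS and 5.5 or 23.5 mM glucose were treated with peptide (25 μM, 12 h) or ALA (2 mM, 2 h), vehicle 0.1% DMSO. Cells were lysed (Tris pH 7.5, NaCl, NP-40) through three freeze-thaw cycles and centrifuged. Lysates were assayed for metmyoglobin/H2O2-driven ABTS•+ formation. Results are Trolox equivalents per mg protein from a Trolox standard curve, with protein by Bradford.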

[10] = system: L6; experiment: Antiapoptotic activity in rat L6 cells assessed as suppression of 23.5 mM D-glucose-induced JNK-54 phosphorylation at 25 uM after 8 hrs by Western blot analysis; format: functional, cell-based
How it was run: (§2)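 L6 myotubes held 7 days in 23.5 mM glucose medium, then exposed to peptide for 8 h or ALA for 3 h. Whole-cell lysates were made in ice-cold lysis buffer, and 5−60 μg protein was run on 10−12% SDS-PAGE. Blots were probed for total and phosphorylated JNK (p-54, p-46) and α-tubulin. Band densities were normalized to total JNK. Two-tailed Student's t test.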

[11] = system: L6; experiment: Effect on total GLUT4 level in rat L6 cells at 25 uM after 8 hrs by Western blotting analysis; format: functional, cell-based
[12] = biological target: T1, Solute carrier family 2, facilitated glucose transporter member 1 (Homo sapiens) (UniProt P11166); experiment: Induction of human myc epitope-tagged GLUT1 translocation to plasma membrane overexpressed in rat L6 cells at 25 uM after 8 hrs by immunocolorimetric analysis in presence of 23.5 mM D-glucose; format: cell-based
T1 sequence (whole entry): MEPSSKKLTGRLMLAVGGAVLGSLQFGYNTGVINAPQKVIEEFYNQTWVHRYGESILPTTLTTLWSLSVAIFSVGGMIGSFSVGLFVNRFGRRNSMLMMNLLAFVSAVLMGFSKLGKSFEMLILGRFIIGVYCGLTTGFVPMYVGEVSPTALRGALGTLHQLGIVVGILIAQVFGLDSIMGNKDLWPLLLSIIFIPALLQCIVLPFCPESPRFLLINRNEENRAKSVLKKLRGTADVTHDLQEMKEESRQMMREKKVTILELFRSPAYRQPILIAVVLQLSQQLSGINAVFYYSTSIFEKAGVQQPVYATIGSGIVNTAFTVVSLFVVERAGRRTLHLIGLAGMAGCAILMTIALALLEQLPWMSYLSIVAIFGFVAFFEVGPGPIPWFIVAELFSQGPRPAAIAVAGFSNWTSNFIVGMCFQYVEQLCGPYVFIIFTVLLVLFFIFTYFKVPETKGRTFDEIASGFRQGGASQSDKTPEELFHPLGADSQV
How it was run: (§3)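 L6 myotubes overexpressing GLUT1myc or GLUT4myc were held 9 h in serum-free αMEM with 0.5% BSA and 23.5 mM glucose. They received peptide (25 μM) or 0.1% DMSO over the last 8 h, and insulin (100 nM) or ALA (2 mM) over the last 30 min. Live cells were labelled with anti-c-Myc (1:200) and fixed in 3% formaldehyde. HRP anti-rabbit IgG (1:2000) and OPD were added, and absorbance was read at 492 nm.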

[13] = system: L6; experiment: Antiapoptotic activity in rat L6 cells assessed as suppression of 23.5 mM D-glucose-induced JNK-46 phosphorylation at 25 uM after 8 hrs by Western blot analysis; format: functional, cell-based; how it was run: as §2
[14] = system: L6; experiment: Effect on total GLUT1 level in rat L6 cells at 25 uM after 8 hrs by Western blotting analysis; format: functional, cell-based
[15] = system: L6; experiment: Cytoprotective activity in rat L6 cells assessed as increase in glucose oxidase-reduced cell survival at 25 uM incubated for 12 hrs prior to glucose oxidase challenge measured after 5 hrs by MTT assay in presence of 23.5 mM D-glucose; format: functional, cell-based
How it was run: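 L6 myotubes were kept 7 days in 23.5 mM glucose. They were pretreated with peptide (25 μM, 12 h) or ALA (2 mM, 30 min), vehicle 0.1% DMSO, at 37 °C. Glucose oxidase (50 mU mL−1) was then added for 5 h to generate H2O2. Viability was read by MTT.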

[16] = system: L6; experiment: Antihyperglycemic activity in rat L6 cells assessed as increase in [3H]dGlc uptake after 12 hrs by liquid scintillation counting analysis; format: functional, cell-based
How it was run: (§4)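 Differentiated L6 myotubes were preincubated 24 h in αMEM with 2% FCS and 5.5 or 23.5 mM D-glucose, then switched to FCS-free medium with 0.5% BSA 4 h before the assay. Peptide was given for 12 h or ALA for 30 min, vehicle 0.1% DMSO. After PBS rinses, cells took up 0.1 mM dGlc plus [3H]dGlc (1.3 μCi mL−1) for 5 min at room temperature. Cells were lysed in 0.1% SDS and counted by scintillation. Uptake is expressed as % of the DMSO basal rate.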

[17] = biological target: T2, Solute carrier family 2, facilitated glucose transporter member 4 (Homo sapiens) (UniProt P14672); experiment: Induction of human myc epitope-tagged GLUT4 translocation to plasma membrane overexpressed in rat L6 cells at 25 uM after 8 hrs by immunocolorimetric analysis in presence of 23.5 mM D-glucose relative to insulin; format: cell-based; how it was run: as §3
T2 sequence (whole entry): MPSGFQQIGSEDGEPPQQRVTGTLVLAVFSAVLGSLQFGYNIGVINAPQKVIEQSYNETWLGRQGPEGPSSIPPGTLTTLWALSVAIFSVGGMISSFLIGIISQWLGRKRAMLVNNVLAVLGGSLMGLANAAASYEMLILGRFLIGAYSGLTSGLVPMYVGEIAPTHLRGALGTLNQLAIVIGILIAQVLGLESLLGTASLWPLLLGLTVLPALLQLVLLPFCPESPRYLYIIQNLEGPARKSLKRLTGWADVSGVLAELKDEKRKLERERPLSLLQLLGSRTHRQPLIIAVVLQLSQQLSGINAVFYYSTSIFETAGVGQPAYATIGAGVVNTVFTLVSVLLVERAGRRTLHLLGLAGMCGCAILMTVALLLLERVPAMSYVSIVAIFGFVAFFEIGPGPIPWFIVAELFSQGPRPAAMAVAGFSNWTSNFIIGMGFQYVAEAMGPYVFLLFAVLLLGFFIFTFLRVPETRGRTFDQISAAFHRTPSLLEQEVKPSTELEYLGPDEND

[18] = system: L6; experiment: Effect on human myc epitope-tagged total GLUT1 level overexpressed in rat L6 cells at 25 uM after 8 hrs by Western blotting analysis; format: functional, cell-based; how it was run: as §1
[19] = system: L6; experiment: Antihyperglycemic activity in rat L6 cells assessed as increase in [3H]dGlc uptake at 5 uM after 12 hrs by liquid scintillation counting analysis; format: functional, cell-based; how it was run: as §4
[20] = Antioxidant activity assessed as inhibition of H2O2-induced hydroxyl radical formation by EPR spectroscopic analysis in absence of Fe2+; format: functional

Q: Which Ratio EC50 [1] does the source give for NCCCC[C@H]1NC(=O)[C@H](Cc2c[nH]cn2)NC(=O)[C@@H](Cc2c[nH]c3ccccc23)NC(=O)[C@H](Cc2c[nH]c3ccccc23)NC(=O)[C@@H](Cc2c[nH]cn2)NC(=O)[C@H](Cc2c[nH]cn2)NC(=O)[C@@H](Cc2c[nH]cn2)NC(=O)[C@H](CO)NC1=O here?
A: The Ratio EC50 was 30.

Q: What about the pEC50 [2] of the same compound?
A: Its pEC50 is 6.70.

Q: With Cc1c(C)c2c(c(C)c1O)CCC(C)(C(=O)O)O2 (centres undefined) [TROLOX] as the compound, how does the pEC50 [2] read?
A: The pEC50 was 6.46.

Q: With NCCCC[C@H]1NC(=O)[C@H](Cc2c[nH]cn2)NC(=O)[C@@H](Cc2c[nH]cn2)NC(=O)[C@H](Cc2c[nH]cn2)NC(=O)[C@@H](Cc2c[nH]cn2)NC(=O)[C@H](Cc2c[nH]c3ccccc23)NC(=O)[C@@H](Cc2c[nH]c3ccccc23)NC(=O)[C@H](Cc2c[nH]cn2)NC1=O as the compound, how does the pEC50 [3] read?
A: Its pEC50 is 5.52.

Q: What about the degraded at 730.5 h [4] of the same compound?
A: Its degraded at 730.5 h is < 5%.

Q: And the Activity [5]?
A: Its Activity is “Active”.

Q: And the pEC50 [2]?
A: Its pEC50 is 6.40.

Q: For NCCCC[C@H]1NC(=O)[C@H](Cc2c[nH]cn2)NC(=O)[C@@H](Cc2c[nH]c3ccccc23)NC(=O)[C@H](Cc2c[nH]c3ccccc23)NC(=O)[C@@H](Cc2c[nH]cn2)NC(=O)[C@H](Cc2c[nH]cn2)NC(=O)[C@@H](Cc2c[nH]cn2)NC(=O)[C@H](Cc2c[nH]cn2)NC1=O, which Activity [6] is on record?
A: The Activity was “inactive”.

Q: What about the Activity [7] of the same compound?
A: Its Activity is “Active”.

Q: And the Ratio [8]?
A: The Ratio was 80.

Q: And the inhibition [3]?
A: Its inhibition is “Dose-dependent effect”.

Q: And the Activity [9]?
A: The Activity was “Active”.

Q: What about the Activity [10] of the same compound?
A: The Activity was “Active”.

Q: And the Activity [11]?
A: The Activity was “inactive”.

Q: What about the Activity [12] of the same compound?
A: Its Activity is “Active”.

Q: What about the Activity [13] of the same compound?
A: The Activity was “Active”.

Q: What about the Ratio EC50 [1] of the same compound?
A: The Ratio EC50 was 15.

Q: And the Activity [14]?
A: Its Activity is “inactive”.

Q: And the Activity [15]?
A: Its Activity is “Active”.

Q: What about the Activity [16] of the same compound?
A: Its Activity is “Dose-dependent effect”.

Q: And the Activity [17]?
A: The Activity was 60%.

Q: And the Activity [18]?
A: The Activity was “inactive”.

Q: And the Activity [19]?
A: Its Activity is “Active”.

Q: What about the inhibition [20] of the same compound?
A: Its inhibition is “Active”.
